APJ ag: activates the human apelin receptor APJ. CHO-K1 APJ PathHunter beta-arrestin, luminescence; 0% DMSO wells, 100% apelin. activation, % at 20 µM. 0.11% of 330,000 active;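 active = activation more than six SD over the plate average, tested at 20 µM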;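 note: 0% = DMSO alone and 100% = apelin-13 at 10 nM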
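Test system – PathHunter CHO-K1 APJ (AGTRL-1) beta-arrestin reporter cells · Input – 1000 cells/well · Compound – single test compound dose, 20 µM final, 1% DMSO · Times – compound stimulation 90 min at 25 °C, detection 60 min · Technique – beta-gal luminescence · Read-out basis – APJ–arrestin association signal · Control set – negative DMSO alone, positive Apelin-13 at 10 nM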
EBI2 block: blocks human EBI2 receptor beta-arrestin signaling | EBI2 beta-arrestin recruitment, luminescence, 7a,25-OHC stimulated | inhibition, % at 5 µM | 0.81% of 360,000 active | P32249 | AID 651636; in the data active = inhibition above about 38%;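 note: enzyme fragment complementation signal reports receptor beta-arrestin coupling in cells; 0% = agonist plus DMSO wells and 100% = wells without agonist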
Target sequence (P32249 whole entry, looked up, the tested form may be a part): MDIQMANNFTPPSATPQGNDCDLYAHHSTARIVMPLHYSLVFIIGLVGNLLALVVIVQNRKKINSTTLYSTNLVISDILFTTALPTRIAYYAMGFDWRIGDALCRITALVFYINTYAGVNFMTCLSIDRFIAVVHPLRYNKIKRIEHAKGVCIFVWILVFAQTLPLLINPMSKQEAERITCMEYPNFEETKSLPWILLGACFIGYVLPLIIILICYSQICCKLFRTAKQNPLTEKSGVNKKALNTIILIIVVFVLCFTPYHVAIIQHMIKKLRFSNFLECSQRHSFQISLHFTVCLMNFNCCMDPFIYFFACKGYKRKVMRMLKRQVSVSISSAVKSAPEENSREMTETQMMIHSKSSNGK
CXCR6 inh: inhibitors of human CXCR6 receptor | CHO-K1 PathHunter CXCR6 beta-arrestin, luminescence | inhibition, % at 20 µM | 0.36% of 360,000 active; in the data active = inhibition above about 34%, passing the limit was not always enough;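 note: antagonist mode with CXCL16 agonist at 10 nM final; 0% = 10 nM CXCL16 with DMSO and 100% = unstimulated wells without agonist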
CCR6 antag: antagonists of human CCR6 receptor | 0.49% of 340,000 active | AID 493098 | CHO-K1 CCR6 PathHunter beta-arrestin, luminescence, CCL20-stimulated | inhibition, % at 20 µM;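 active = compounds whose inhibition of the agonist-driven luminescence signal at 20 µM reaches about 50%, limit read from the data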;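 note: cells stimulated with CCL20 at 14 nM final; plate controls were DMSO with CCL20 for no effect and DMSO without agonist for full effect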
Target sequence (P51684 whole entry, looked up): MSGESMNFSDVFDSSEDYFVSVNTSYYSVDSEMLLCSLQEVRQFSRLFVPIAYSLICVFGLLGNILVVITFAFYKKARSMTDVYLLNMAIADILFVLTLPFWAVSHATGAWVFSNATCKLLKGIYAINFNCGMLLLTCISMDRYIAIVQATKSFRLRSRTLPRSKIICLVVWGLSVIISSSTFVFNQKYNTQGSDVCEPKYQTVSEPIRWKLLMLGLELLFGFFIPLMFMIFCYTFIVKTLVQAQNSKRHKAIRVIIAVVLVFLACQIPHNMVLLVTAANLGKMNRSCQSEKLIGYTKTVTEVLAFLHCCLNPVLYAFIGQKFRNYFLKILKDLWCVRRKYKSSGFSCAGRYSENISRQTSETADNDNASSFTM
APJ antagonist: antagonists of human APJ apelin receptor. P35414. CHO-K1 APJ beta-arrestin complementation, luminescence. inhibition, % at 20 µM. 0.32% of 330,000 active;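 active = inhibition above about 40% at 20 µM, limit read from the data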;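 note: cells challenged with 10 nM apelin-13 agonist together with compound; plate controls were apelin-13 plus DMSO wells for no effect and DMSO wells lacking apelin-13 for full effect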
EBI2 antag conf: EBI2 (human) antagonism, single concentration confirmation. shares compounds with EBI2 block. EBI2 beta-arrestin luminescence, 7a,25-OHC antagonism. inhibition, % at 5 µM. 29% of 2,400 active;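 active = inhibition of at least 50%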
EBI2 agonist: counter-screen for EBI2 antagonists: EBI2 agonist activity. EBI2-expressing cells, agonist mode, luminescence, 60 min; 0% vehicle, 100% 7α,25-dihydroxycholesterol control. shares compounds with EBI2 block. 2,400 tested, under 10 active. activation, % at 5 µM;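 active = activation of at least 50%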
bGal counter: inhibits E. coli beta-galactosidase, counter-screen for EBI2 antagonists | AID 652176 | purified beta-galactosidase, luminescent Galacton Star, 15 min | shares compounds with EBI2 block | inhibition, % at 5 µM | 1% of 2,400 active;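 active = replicate-average signal at least 3 plate SD below neutral wells, shown as high inhibition, flagging enzyme-inhibiting false positives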;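 note: 0% = DMSO wells with enzyme and 100% = wells lacking enzyme; higher means stronger loss of beta-gal luminescence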
The depositor's hits bear a star; nt = not tested or not shown. This is a sample that favours compounds with a hit; in the whole collection about 1.5% have one here.

SMILES	APJ ag	EBI2 block	CXCR6 inh	CCR6 antag	APJ antagonist	EBI2 antag conf	EBI2 agonist	bGal counter
Cc1cc(Cl)ccc1OCC(=O)N1CCN(c2ncccn2)CC1	-2.5	55.8*	9.8	6.6	7.2	36.2	-0.4	-18.0
Cc1cc(C)c2cc(C(=O)N3CCC(N4CCCCC4)CC3)[nH]c2c1	-1.7	46.0*	7.4	15.2	-15.1	25.2	0.1	6.5
Cc1cc(OCC(=O)OCC(=O)NC2CCCCC2C)ccc1Cl (stereo unspecified)	-3.9	-5.8	-6.0	1.8	-26.2	nt	nt	nt
C=CCn1c(SCC(=O)Nc2ccc(-c3nc4ccc(C)cc4s3)cc2)nnc1-c1ccccc1	nt	-79.2	1.2	-21.6	nt	nt	nt	nt
O=C(Nc1ccc(Oc2ccccc2)nc1)C1CCCCN1Cc1ccc(OCCO)cc1 (stereo unspecified)	10.3	66.1*	-10.5	1.5	-22.2	42.1	-1.1	11.6
COc1ccc(OCc2nc(C#N)c(N3CCN(c4ccc(OC)cc4)CC3)o2)cc1	-2.9	43.6*	6.3	17.2	14.0	42.6	0.1	-0.4
CC[n+]1c(/C=C/c2ccc(OC)c(OC)c2)ccc2ccccc21	-3.0	1.4	4.6	5.7	4.3	nt	nt	nt
CC(C)C[C@H]1CNC(=S)N1C[C@H]1CCCN1C[C@H](CC(C)C)N1C[C@H](Cc2ccc(O)cc2)N(CC2CCCCCC2)C1=S	nt	59.8*	7.5	nt	nt	24.9	-0.6	-14.0
O=C(/C=C/c1ccc(Cl)c(C(F)(F)F)c1)N1CCN(c2ccccn2)CC1	-3.2	47.6*	-2.9	15.7	8.8	37.0	0.6	3.0
CC(C)C[C@@H](CN1CCC[C@@H]1CN1C(=S)NC[C@@H]1Cc1ccccc1)N1C[C@H](Cc2ccc(O)cc2)N(CC2CCCCCC2)C1=S	nt	58.1*	-1.0	nt	nt	17.4	-0.8	-10.3
COc1ccccc1CNc1nc(NC(C)C)nc2cc(-c3ccccc3)sc12	nt	49.6*	3.3	nt	nt	50.3*	-1.6	-8.3
COc1ccc(CCN2C(=O)C(Oc3ccccc3)C2c2ccc3c(c2)OCO3)cc1 (stereo unspecified)	2.4	42.0*	-6.3	4.3	3.4	37.3	2.3	-2.9
COc1ccc(NC(=O)c2sc(SCc3ccccc3)nc2N)cc1	-4.6	88.3*	1.5	6.3	2.9	68.8*	-0.3	-12.2
O=C(/C=C/c1cccs1)N1CCN(c2ccc(F)cc2)CC1	2.0	54.9*	4.9	22.4	16.9	36.3	1.2	6.8
CN(C)/C=N/c1ncn(-c2ncc(C(F)(F)F)cc2Cl)n1	-1.9	2.0	4.3	-4.7	13.1	nt	nt	nt
CN(Cc1ccc(Cl)cc1)C(=O)COC(=O)c1ccc(-c2ccc(O)cc2)cc1	-3.8	3.7	-3.8	0.2	16.3	nt	nt	nt
COc1ccc(-n2c(Cc3cccn3C)nnc2SCC(=O)Nc2ccc(C)c(Cl)c2)cc1	-4.2	46.8*	-11.0	20.3	0.6	22.8	-0.9	11.1
Cc1ccnc(NC(=O)c2sc3cc(Cl)ccc3c2Cl)c1	-0.1	54.7*	-1.4	-0.8	-3.7	55.2*	-1.8	-10.6
Cc1ccc(OCC(=O)N2CCN(C(=O)c3cccs3)CC2)cc1	-2.4	60.1*	-1.9	-1.9	-3.9	41.1	1.4	-2.9
c1ccc(CCNc2ncnc3scc(C4COc5ccccc5O4)c23)cc1 (stereo unspecified)	-3.5	86.8*	-5.9	3.6	14.2	55.3*	1.2	-1.2
Cc1ccc(-c2cc(C#N)c(=O)n(Cc3c(Cl)cccc3Cl)c2)cc1	2.0	46.8*	5.3	-2.6	-20.6	16.8	0.5	-6.7
Cc1[nH]n(-c2ccccc2)c(=O)c1/C=N/O	-2.8	4.0	-0.8	-16.3	1.4	nt	nt	nt
Cc1ccc(N(C(=O)c2snc(C(N)=O)c2N)C(CC(C)C)C(=O)NC2CCCC2)cc1 (stereo unspecified)	-0.6	7.4	10.2	-2.9	-16.1	nt	nt	nt
O=C(O)c1sc2cc(C(F)(F)F)cnc2c1-c1cccs1	-2.6	-19.3	-9.2	10.7	-7.5	nt	nt	nt
COc1cc(F)cc(C2=CC(=O)C[C@H](c3ccc(F)cc3)C2)c1	-4.1	52.2*	-0.9	19.1	14.2	39.7	-1.6	-8.1
SMILES	APJ ag	EBI2 block	CXCR6 inh	CCR6 antag	APJ antagonist	EBI2 antag conf	EBI2 agonist	bGal counter
COc1ccc(C(=O)N2CCC(C(=O)c3c(C)cc(C)cc3C)CC2)cc1	0.9	71.7*	-1.9	14.3	1.3	41.9	-0.6	-8.3
COc1ccc(-c2cc(=O)oc3cc4occ(C)c4cc23)cc1	-2.3	49.0*	11.4	21.5	-2.2	33.4	0.3	6.0
COCCN(C(=O)COC(=O)C1CCC(C(C)(C)C)CC1)c1c(N)n(Cc2ccccc2)c(=O)[nH]c1=O (stereo unspecified)	-1.9	2.8	4.1	14.4	5.6	nt	nt	nt
Cc1ccc(CNC(=O)c2ccc(COc3ccccc3)cc2)cc1	0.7	52.5*	0.6	14.8	5.5	56.0*	-1.0	-19.3
COc1cc(C(=O)N2CCN(C(=O)c3ccccc3)CC2)cc(OC)c1OC	-0.8	-1.1	-1.1	-17.6	13.3	nt	nt	nt
COc1cccc(/C=C/C(=O)N2CCN(c3ccccn3)CC2)c1	-6.8	74.9*	1.4	8.0	0.4	48.3	-0.8	-13.2
COc1cccc(C#CC2=CC(=O)C[C@H](c3ccc(F)cc3)C2)c1	nt	25.6	7.1	nt	nt	nt	nt	nt
CN(C)S(=O)(=O)c1cccc(C(=O)Nc2ccc3c(c2)CCC3)c1	-0.3	5.9	0.0	-1.8	17.4	nt	nt	nt
COc1ccc(NCCNc2ccc(OC)cc2)cc1	-0.8	39.9*	-3.7	6.6	-0.1	16.1	-1.0	-10.3
COc1ccc2cc(C(=O)N3CCN(c4ccccc4OC)CC3)[nH]c2c1	-3.7	74.5*	-13.2	-9.6	10.3	48.9	1.8	3.7
CN(CCOc1ccc(Cl)cc1)C(=O)C1CCN(C(=O)c2ccc(Cl)cc2)CC1	4.4	73.6*	9.3	18.8	7.7	40.2	0.2	3.7
CCN1CCN(C(=O)/C=C/c2ccc(C(C)C)cc2)CC1	-5.4	92.7*	-1.4	8.3	-8.4	86.6*	0.3	2.6
COc1ccc(/C=C/C(=O)Nc2ccc(OC)nc2)cc1	-1.4	43.8*	3.4	3.4	-0.4	15.8	-0.3	1.2
CCOc1ccc(/C=C2\SC(N3CCCCC3)=NC2=O)cc1	-0.2	74.0*	1.9	2.0	-0.8	50.4*	1.7	8.4
CCc1ccc(-c2n[nH]nc2C2=CC(=O)C[C@H](c3ccc(F)cc3)C2)cc1	nt	53.5*	-1.3	nt	nt	13.5	-1.6	-7.3
N#Cc1nc(COc2ccc(Br)cc2)oc1N1CCN(Cc2ccccc2)CC1	nt	43.1*	-0.4	15.1	nt	15.0	-1.1	-7.0
